Results on 6 compounds are retold here after ChEMBL document CHEMBL4261598, “Synthesis of novel mono and bis nitric oxide donors with high cytocompatibility and release activity” (Bioorg Med Chem Lett, 2018).

Each structure is given as a SMILES string. Calls of active or inactive are those of the source. The calls are words filed in the database; no cut-off is given here.

In series [1] the test system is VSMC. Kind of series: Induction of NO release in human VSMC assessed as intracellular S-nitrosothiol level at 100 uM after 1 hr by fluorimetric method. It is filed as functional. The method, boiled down: (§1)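 HVSMC seeded in 6-well plates 48 h before, then incubated 1 h at 37°C with compound (mono-amidoximes and GSNO reference 100 µM, bis-amidoxime 50 µM); controls PBS with 0.1% DMSO. Cells washed and lysed, then RSNO and nitrite quantified immediately by fluorometric 2,3-diaminonaphthalene/N2O3 assay giving naphthotriazole (ex 375, em 415 nm). Mean ± SEM, three independent experiments.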

For series [2], the system named is Liver. As to the kind of experiment: Induction of NO release in rat liver microsomes assessed as nitrite levels after 10 mins in presence of NADPH and dioxygen by Griess assay. It is filed as functional. The conditions noted are these: microsome. In short, it runs like this:
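Amidoximes incubated 10 min with rat liver microsomes and NADPH; supernatant nitrite quantified by Griess assay, expressed as nmol NO2-/mg P450. Background from controls lacking microsomes, amidoxime or NADPH, or with parent nitrile, was subtracted. 4-Chlorobenzamidoxime served as reference. Mean ± SEM of three to five independent experiments.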
Background: Microsomes from liver hold many membrane-bound enzymes, among them those of drug oxidation.

For series [3], the system named is VSMC. Kind of series: (§2) Cytotoxicity against human VSMC assessed as cell viability at 100 uM after 24 hrs by MTT assay. The class given is cell-based. The note with it: vsmc, 24 h, 100 µM. In short, it runs like this:
(§3)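 Human vascular smooth muscle cells incubated 24 h with amidoximes over 0.001 to 100 µM; viability measured (method in Supporting Information). Mean ± SEM of three to four tests, two-way ANOVA.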
On the technique in general: Tetrazolium dyes change colour on reduction, which living cells bring about.

Series [4] has as its system VSMC. Kind of series: Induction of NO release in human VSMC assessed as intracellular S-nitrosothiol level at 50 uM after 1 hr by fluorimetric method. The class given is functional. The method, boiled down:
as §1

Series [5] can be described thus: as §2. The note with it: VSMC cells, read-out: Activity. The class given is cell-based. In short, it runs like this:
as §3

`N[C@@H](CCC(=O)N[C@@H](CSN=O)C(=O)NCC(=O)O)C(=O)O`: the outcome in series [1] was Active.

Regarding `COc1ccc(C(=N)NO)cc1`, the Activity in series [1] was 0.21 µM; in series [2], 1.5 nmol/mg; in series [3], “Non-Toxic”.

For `N/C(CCCCOc1ccc(/C(N)=N/O)cc1)=N\O`, the result in series [2] was Active. Also, the Activity entry in series [3] is “Non-Toxic”; in series [4], 0.17 µM.

Take `N/C(CCCCOc1ccccc1)=N\O`: the outcome in series [2] was Active. For the same compound, the Activity entry in series [3] was “Non-Toxic”.

With `N/C(=N\O)c1ccc(O)cc1`, the Activity came out at 0.2 µM in series [1] and 2.4 nmol/mg in series [2]. For the same compound, the viability at 24 h, 100 µM in series [5] was 74.7%.

In the case of `N/C(=N\O)c1ccc(Cl)cc1`, the values for the Activity in series [1] and in series [2] were 0.03 µM and 1.3 nmol/mg, respectively.
